Here are results for 8 compounds from ChEMBL document CHEMBL1955810, “Thieno[2,3-d]pyrimidinedione derivatives as antibacterial agents” (Eur J Med Chem, 2012).

Values after ≈ are worked out from the molar mass of the structure shown.

For one series, the system named is Streptococcus pneumoniae. The series can be described thus: Antibacterial activity against Streptococcus pneumoniae ATCC 49619 after 18 to 24 hrs by broth microdilution method. In kind it is functional. A digest of the protocol: (§1)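 Strains grown overnight at 35°C on tryptic soy agar; 0.5 McFarland saline suspension diluted in Mueller-Hinton broth, final inoculum 5 × 10⁵ CFU/mL. Twofold serial dilutions, final 0.06 to 32 mg/L, in MHB; incubated 35°C for 18–24h. MIC read visually as lowest concentration preventing growth.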

The subject of the next series is Enterococcus faecium. The series can be described thus: Antibacterial activity against vancomycin-resistant Enterococcus faecium 7303 after 18 to 24 hrs by broth microdilution method. Format: functional. A digest of the protocol: (§2)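 MIC by broth microdilution in Mueller-Hinton broth. Strains grown overnight at 35°C on tryptic soy agar, suspended in saline to 0.5 McFarland, diluted in MHB, final inoculum 5 × 10⁵ CFU/mL. Twofold serial dilutions, final 0.06 to 32 mg/L. Incubated 35°C for 18–24 h. MIC read visually as lowest concentration preventing growth.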
(In general: Dilution methods test growth across graded concentrations, often in twofold steps.)

The subject of series [1] is Staphylococcus aureus. The series can be described thus: Antibacterial activity against vancomycin-resistant Staphylococcus aureus MI after 18 to 24 hrs by broth microdilution method. In kind it is functional. A digest of the protocol: as §2
Series [2] has as its system Staphylococcus aureus. In words: Antibacterial activity against methicillin-resistant Staphylococcus aureus 494 after 18 to 24 hrs by broth microdilution method. In kind it is functional. A digest of the protocol: as §2
Series [3] can be described thus: Therapeutic index, ratio of LD50 for mouse NIH/3T3 cells to MIC for vancomycin-resistant Staphylococcus aureus MI. Format: cell-based. The note with it: read-out: TI. A digest of the protocol:
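Index computed as LD50 from NIH-3T3 MTS viability (24 h exposure, 10–100 mg/L, nonlinear regression) divided by VRSA MIC from broth microdilution (5 × 10⁵ CFU/mL, 35°C, 18–24 h, visual read).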

A short description of series [4]: Cytotoxicity against mouse NIH/3T3 cells after 24 hrs by MTS assay. As to conditions: read-out: LD50. In kind it is cell-based, NIH3T3. The gist of the method:
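NIH-3T3 mouse embryo fibroblasts kept in DMEM with 10% FBS, about 10,000 cells per well, attached overnight. Treated 24 h with 10, 25, 50 or 100 mg/L compound (DMSO) in DMEM/FBS. MTS added in fresh DMEM for 1 h at 37 °C, absorbance at 490 nm. Four replicates, media negative and 5% DMSO positive controls. Viability relative to untreated cells; LD50 by nonlinear regression.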
For orientation: Formazan colour is commonly taken as a measure of viable cells.

The test system of a further series is Klebsiella aerogenes. In words: Antibacterial activity against Enterobacter aerogenes CEF 3978 after 18 to 24 hrs by broth microdilution method. Format: functional. The gist of the method:
as §1

The subject of another series is Pseudomonas aeruginosa. The series can be described thus: Antibacterial activity against Pseudomonas aeruginosa ATCC 27853 after 18 to 24 hrs by broth microdilution method. In kind it is functional. The gist of the method: as §1
Series [5] concerns Staphylococcus aureus. The series can be described thus: Antibacterial activity against vancomycin-intermediate Staphylococcus aureus Mu50 after 18 to 24 hrs by broth microdilution method. In kind it is functional. The gist of the method:
as §1

A further series deals with Escherichia coli. In words: Antibacterial activity against Escherichia coli ATCC 25922 after 18 to 24 hrs by broth microdilution method. In kind it is functional. A digest of the protocol: as §1
The nature of series [6]: Toxicity in sheep RBC assessed as hemolysis at 25 times MIC after 1 hr. Format: cell-based, Ovis aries, Erythrocyte. As to conditions: sheep red blood cells, read-out: Activity. The gist of the method: (§3)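 Sheep RBCs separated from plasma and white cells by centrifugation, washed twice in TBS (10 mM Tris, 150 mM NaCl, pH 7.0), diluted to 1%. Treated with increasing concentrations of compound in DMSO, 37 °C for 1 h, in duplicate. Supernatant absorbance at 414 nm for hemoglobin release; DMSO set as 0%, 1% Triton X as 100% hemolysis.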

A further series has as its system Klebsiella pneumoniae. The series can be described thus: Antibacterial activity against Klebsiella pneumoniae CEF 3978 after 18 to 24 hrs by broth microdilution method. Format: functional. The gist of the method:
as §1

A short description of series [7]: Toxicity in sheep RBC assessed as hemolysis at 50 times MIC after 1 hr. Format: cell-based, Ovis aries, Erythrocyte. The note with it: sheep red blood cells, read-out: Activity. The gist of the method: as §3

The term MIC denotes the least concentration at which growth counts as inhibited. A higher MIC goes with a less susceptible organism.

For `CC(C)C1Cc2sc3[nH]c(=O)n(C/C=C/c4ccc(O)cc4)c(=O)c3c2C(Cc2ccccc2)C1` (stereo unspecified), the MIC against Streptococcus pneumoniae was 32 µg/mL (≈ 65.8 µM); against Enterococcus faecium it was 8 µg/mL (≈ 16.4 µM); with Staphylococcus aureus [1], 8 µg/mL (≈ 16.4 µM); in the series on Staphylococcus aureus [2], 16 µg/mL (≈ 32.9 µM); against Klebsiella aerogenes, 32 µg/mL (≈ 65.8 µM); against Pseudomonas aeruginosa, 16 µg/mL (≈ 32.9 µM). Moreover, the MIC in the series with Staphylococcus aureus [5] is 16 µg/mL (≈ 32.9 µM); in the series with Escherichia coli, 32 µg/mL (≈ 65.8 µM); in the series with Klebsiella pneumoniae, 32 µg/mL (≈ 65.8 µM). The selectivity ratio in series [3] worked out at 5. Also, the CC50 at 24 h in series [4] came out at 42 µg/mL (≈ 86.3 µM). Besides, the hemolysis at 1 h, 25 times MIC in [6] was 7%.
On to `CCOC(=O)c1sc2[nH]c(=O)n(C/C=C/c3ccc(O)cc3)c(=O)c2c1CCc1ccccc1`, for which the MIC against Streptococcus pneumoniae came out at 8 µg/mL (≈ 16.8 µM); in the series on Enterococcus faecium, 4 µg/mL (≈ 8.39 µM); against Staphylococcus aureus [1], 2 µg/mL (≈ 4.2 µM); in the series with Staphylococcus aureus [2], 2 µg/mL (≈ 4.2 µM); against Klebsiella aerogenes, 16 µg/mL (≈ 33.6 µM); against Pseudomonas aeruginosa, 32 µg/mL (≈ 67.1 µM). Besides, the MIC was 2 µg/mL (≈ 4.2 µM) in the series with Staphylococcus aureus [5], over 32 µg/mL in the series on Escherichia coli and 32 µg/mL (≈ 67.1 µM) in the series on Klebsiella pneumoniae. Besides, in series [3], the selectivity ratio worked out at 26. For the same compound, the CC50 at 24 h in series [4] was found to be 52 µg/mL (≈ 109 µM). The hemolysis at 1 h, 50 times MIC in series [7] was 2%.
For `COc1ccc(/C=C/Cn2c(=O)[nH]c3sc4c(c3c2=O)C(Cc2ccccc2)CC(C(C)C)C4)cc1` (stereo unspecified), the minimum inhibitory concentration (MIC) in the series with Streptococcus pneumoniae was 32 µg/mL (≈ 63.9 µM); against Enterococcus faecium it was over 32 µg/mL; in the series with Staphylococcus aureus [1], over 32 µg/mL; in the series on Staphylococcus aureus [2], over 32 µg/mL; against Klebsiella aerogenes, 32 µg/mL (≈ 63.9 µM); in the series on Pseudomonas aeruginosa, over 32 µg/mL. In addition, the MIC in the series on Staphylococcus aureus [5], against Escherichia coli and in the series on Klebsiella pneumoniae was over 32 µg/mL each time. For the same compound, the selectivity ratio in [3] stood at 4. The CC50 at 24 h in [4] was found to be 120 µg/mL (≈ 240 µM).
In the case of `CCOC(=O)c1sc2[nH]c(=O)n(C/C=C/c3ccc(OC)cc3)c(=O)c2c1CCc1ccccc1`, the minimal inhibitory concentration (MIC) in the series with Streptococcus pneumoniae was over 32 µg/mL; in the series on Enterococcus faecium, over 32 µg/mL; with Staphylococcus aureus [1], over 32 µg/mL; in the series on Staphylococcus aureus [2], over 32 µg/mL; in the series with Klebsiella aerogenes, 8 µg/mL (≈ 16.3 µM); against Pseudomonas aeruginosa it was over 32 µg/mL. Further, the MIC in the series with Staphylococcus aureus [5], against Escherichia coli and with Klebsiella pneumoniae was over 32 µg/mL each time. The selectivity ratio in series [3] is 3. Besides, the CC50 at 24 h in [4] was determined as 98 µg/mL (≈ 200 µM).
Consider `CCOC(=O)c1c(NC(=O)NC/C=C/c2ccc(O[Si](C)(C)C(C)(C)C)cc2)sc2c1C(Cc1ccccc1)CC(C(C)C)C2` (stereo unspecified), for which the minimum inhibitory concentration (MIC) against Streptococcus pneumoniae, in the series on Enterococcus faecium, in the series with Staphylococcus aureus [1], with Staphylococcus aureus [2], in the series with Klebsiella aerogenes and in the series with Pseudomonas aeruginosa was over 32 µg/mL each time. Moreover, the MIC in the series with Staphylococcus aureus [5], against Escherichia coli and against Klebsiella pneumoniae was over 32 µg/mL throughout.
Regarding `CCOC(=O)c1sc(NC(=O)NC/C=C/c2ccc(O[Si](C)(C)C(C)(C)C)cc2)c(C(=O)OCC)c1CCc1ccccc1`, the MIC against Streptococcus pneumoniae, in the series on Enterococcus faecium, against Staphylococcus aureus [1], in the series on Staphylococcus aureus [2], against Klebsiella aerogenes and against Pseudomonas aeruginosa was over 32 µg/mL throughout. Moreover, the minimal inhibitory concentration (MIC) against Staphylococcus aureus [5], in the series with Escherichia coli and in the series on Klebsiella pneumoniae was over 32 µg/mL each time.
With `CCOC(=O)c1sc(NC(=O)NC/C=C/c2ccc(OC)cc2)c(C(=O)OCC)c1CCc1ccccc1`, the minimal inhibitory concentration (MIC) against Streptococcus pneumoniae, in the series with Enterococcus faecium, against Staphylococcus aureus [1], against Staphylococcus aureus [2], against Klebsiella aerogenes and in the series on Pseudomonas aeruginosa was over 32 µg/mL in each case. Moreover, the MIC with Staphylococcus aureus [5], with Escherichia coli and with Klebsiella pneumoniae was over 32 µg/mL throughout.
As to `CN[C@H](CC(C)C)C(=O)N[C@H]1C(=O)N[C@@H](CC(N)=O)C(=O)N[C@H]2C(=O)N[C@H]3C(=O)N[C@H](C(=O)N[C@H](C(=O)O)c4cc(O)cc(O)c4-c4cc3ccc4O)[C@H](O)c3ccc(c(Cl)c3)Oc3cc2cc(c3O[C@@H]2O[C@H](CO)[C@@H](O)[C@H](O)[C@H]2O[C@H]2C[C@](C)(N)[C@H](O)[C@H](C)O2)Oc2ccc(cc2Cl)[C@H]1O` [VANCOMYCIN], the MIC with Streptococcus pneumoniae is 0.5 µg/mL (≈ 0.345 µM); in the series with Enterococcus faecium it was over 32 µg/mL; in the series on Pseudomonas aeruginosa, over 32 µg/mL.
